# Experimental data pooled from the literature.
# Each line is one published result; the experiments were not run side by side.
Structure (SMILES),assay,system,conditions,endpoint,result
Cc1c(C(=O)O)ccc2c3n(nc12)[C@@H]1[C@H](C3)N(CC2CC2)[C@@]2(C(=O)Nc3cc(Cl)ccc32)[C@H]1c1cccc(Cl)c1F,,"female mouse, plasma",intravenous,Vd,0.44 L/kg
Cc1ccc(C(=O)Nc2ccc(CN3CCN(C)CC3)c(C(F)(F)F)c2)cc1C#Cc1cnc2[nH]ncc2c1,,"human, plasma","oral, 20 mg, healthy volunteers",half-life,33.2 h
COc1ccc([C@@H](O)c2cc(-c3ncnc4cc(N5CCOCC5)ccc34)c(F)cc2Cl)nn1,,"human, plasma","oral, 400 mg, single dose, patients",half-life,3.51 h
N#C[C@@]12C[C@@H]1[C@@H](n1cnc3c(N[C@@H](C4CCC4)C4CC4)nc(I)nc31)[C@H](O)[C@@H]2O,chemical stability,simulated intestinal fluid,2 h,compound remaining,97.8%
NC(=S)NN=Cc1ncccc1N,,"human, plasma","oral, 100 mg",half-life,1.5 h
Cn1cc(Nc2nc(N)nc(-c3cccc(-n4ccc5cc(C6CC6)cc(F)c5c4=O)c3CO)n2)cn1,,"human, plasma","oral, 300 mg, single dose, fasted, healthy volunteers",half-life,9.7 h
CC(C)n1c(Nc2cccnc2)nc2cnc(Nc3ccc(N4CCN(C)CC4)cc3)nc21,,"male human, plasma","oral, 100 mg, single dose",half-life,35.4 h
O=[N+]([O-])c1ccc(-c2ccc(O)cc2)c2cccnc12,,"male CD-1 mouse, plasma","oral, 5 mg/kg",Vd/F,157 L/kg
NS(=O)(=O)OC[C@@H]1C[C@@H](n2ccc3c(N[C@H]4CCc5ccccc54)ncnc32)C[C@@H]1O,,"human, plasma","intravenous, 35 mg/m², patients",half-life,5.1 h
CNC(=O)n1ccc2cc(Oc3ccnc(NC(=O)c4ccc(C5CCN(CCO)CC5)cc4)c3)c(OCCOC)cc21,,"human, plasma","oral, 35 mg, single dose, healthy volunteers",half-life,21 h
